Test results as given in ChEMBL document CHEMBL1955828, “Anti-mycobacterial activities of some cationic and anionic calix[4]arene derivatives” (Bioorg Med Chem, 2012).
Values after ≈ are worked out from the molar mass of the structure shown.

Legend:
[1] = system: Mycobacterium tuberculosis; assay: Antimycobacterial activity against Mycobacterium tuberculosis H37Rv at 10 uM after 6 days by MTT assay; assay type: functional; settings: 144 h, read-out: GI
[2] = system: Mycobacterium tuberculosis; assay: Antimycobacterial activity against Mycobacterium tuberculosis H37Rv at 1 uM after 6 days by MTT assay; assay type: functional; settings: 144 h, read-out: GI
[3] = system: Mycobacterium tuberculosis; assay: Antimycobacterial activity against Mycobacterium tuberculosis H37Rv after 6 days by MTT assay; assay type: functional, organism-based; settings: 144 h
In short: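 Twofold serial compound dilutions in Middlebrook 7H9 broth were inoculated with bacterial suspension in 7H9 (H37Rv, or INH-resistant MYC5165) and incubated 6 days. MTT (1 mg/mL) was then added, followed by 1 more day of incubation, solubilisation buffer, and OD read at 570 nm. MIC was the lowest concentration inhibiting growth relative to untreated bacilli, and IC50 was also determined.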

[4] = system: Escherichia coli; assay: Antibacterial activity against Escherichia coli ATCC 25922 by microdilution method; assay type: functional
[5] = system: Enterococcus faecalis; assay: Antibacterial activity against Enterococcus faecalis ATCC 29212 by microdilution method; assay type: functional
[6] = Cytotoxicity against human MRC5 cells by MTT assay; assay type: cell-based
[7] = system: Staphylococcus aureus; assay: Antibacterial activity against Staphylococcus aureus ATCC 25923 by microdilution method; assay type: functional
[8] = system: Pseudomonas aeruginosa; assay: Antibacterial activity against Pseudomonas aeruginosa ATCC 27853 by microdilution method; assay type: functional

SMILES | inhibition of growth at 10 µM [1] [%] | inhibition of growth at 1 µM [2] [%] | MIC [3] [µM] | also measured
O=C(O)Cc1cc2c(O)c(c1)Cc1cc(CC(=O)O)cc(c1O)Cc1cc(CC(=O)O)cc(c1O)Cc1cc(CC(=O)O)cc(c1O)C2 | 7 | 0 | – | –
NNC(=O)c1ccncc1 [ISONIAZID] | – | – | 0.6 (≈ 0.0823 µg/mL) | –
N=C(N)NCCc1cc2c(O)c(c1)Cc1cc(CCNC(=N)N)cc(c1O)Cc1cc(CCNC(=N)N)cc(c1O)Cc1cc(CCNC(=N)N)cc(c1O)C2.O=C(O)C(F)(F)F | 97 | 73 | 0.8 | MIC [4]: 4 µg/mL; MIC [5]: 4 µg/mL; IC50 [3]: 250 nM; CC50 [6]: 256 µg/mL; MIC [7]: 4 µg/mL; MIC [8]: 4 µg/mL
Cc1csc(-c2nc(COc3c4cc(CCN)cc3Cc3cc(CCN)cc(c3O)Cc3cc(CCN)cc(c3OCc3csc(-c5nc(C)cs5)n3)Cc3cc(CCN)cc(c3O)C4)cs2)n1 | 19 | 25 | – | –
Cc1csc(-c2nc(COc3c4cc(CC(=O)O)cc3Cc3cc(CC(=O)O)cc(c3O)Cc3cc(CC(=O)O)cc(c3OCc3csc(-c5nc(C)cs5)n3)Cc3cc(CC(=O)O)cc(c3O)C4)cs2)n1 | – | – | > 50 | –
CO[C@H]1/C=C/O[C@@]2(C)Oc3c(C)c(O)c4c(O)c(c(/C=N/N5CCN(C)CC5)c(O)c4c3C2=O)NC(=O)/C(C)=C\C=C\[C@H](C)[C@H](O)[C@@H](C)[C@@H](O)[C@@H](C)[C@H](OC(C)=O)[C@@H]1C [RIFAMPIN] | – | – | 0.24 (≈ 0.198 µg/mL) | –
Cc1cccc(-c2cccc(COc3c4cc(S(=O)(=O)O)cc3Cc3cc(S(=O)(=O)O)cc(c3O)Cc3cc(S(=O)(=O)O)cc(c3OCc3cccc(-c5cccc(C)n5)n3)Cc3cc(S(=O)(=O)O)cc(c3O)C4)n2)n1 | – | – | > 50 | –
Cc1cccc(-c2cccc(COc3c4cc(CC(=O)O)cc3Cc3cc(CC(=O)O)cc(c3O)Cc3cc(CC(=O)O)cc(c3OCc3cccc(-c5cccc(C)n5)n3)Cc3cc(CC(=O)O)cc(c3O)C4)n2)n1 | – | – | > 50 | –
Cc1ccc(-c2ccc(COc3c4cc(CCNC(=N)N)cc3Cc3cc(CCNC(=N)N)cc(c3O)Cc3cc(CCNC(=N)N)cc(c3OCc3ccc(-c5ccc(C)cn5)nc3)Cc3cc(CCNC(=N)N)cc(c3O)C4)cn2)nc1.O=C(O)C(F)(F)F | 98 | 62 | 0.8 | MIC [4]: 4 µg/mL; MIC [5]: 4 µg/mL; IC50 [3]: 50 nM; CC50 [6]: 128 µg/mL; MIC [7]: 4 µg/mL; MIC [8]: 4 µg/mL
Cc1csc(-c2nc(COc3c4cc(S(=O)(=O)O)cc3Cc3cc(S(=O)(=O)O)cc(c3O)Cc3cc(S(=O)(=O)O)cc(c3OCc3csc(-c5nc(C)cs5)n3)Cc3cc(S(=O)(=O)O)cc(c3O)C4)cs2)n1 | – | – | > 50 | –
Cc1cccc(-c2cccc(COc3c4cc(CP(=O)(O)O)cc3Cc3cc(CP(=O)(O)O)cc(c3O)Cc3cc(CP(=O)(O)O)cc(c3OCc3cccc(-c5cccc(C)n5)n3)Cc3cc(CP(=O)(O)O)cc(c3O)C4)n2)n1 | – | – | 50 (≈ 58.2 µg/mL) | IC50 [3]: 12400 nM
O=P(O)(O)Cc1cc2c(O)c(c1)Cc1cc(CP(=O)(O)O)cc(c1O)Cc1cc(CP(=O)(O)O)cc(c1O)Cc1cc(CP(=O)(O)O)cc(c1O)C2 | 5 | 0 | – | –
Cc1csc(-c2nc(COc3c4cc(CCNC(=N)N)cc3Cc3cc(CCNC(=N)N)cc(c3O)Cc3cc(CCNC(=N)N)cc(c3OCc3csc(-c5nc(C)cs5)n3)Cc3cc(CCNC(=N)N)cc(c3O)C4)cs2)n1.O=C(O)C(F)(F)F | 90 | 54 | 1.6 | MIC [4]: 4 µg/mL; MIC [5]: 4 µg/mL; IC50 [3]: 400 nM; CC50 [6]: 16 µg/mL; MIC [7]: 4 µg/mL; MIC [8]: 4 µg/mL
CC[C@@H](CO)NCCN[C@@H](CC)CO [ETHAMBUTOL] | 65 | – | 9.8 (≈ 2 µg/mL) | –
Cc1ccnc(-c2cc(C)ccn2)c1 | – | – | 136 (≈ 25 µg/mL) | –
NCCc1cc2c(O)c(c1)Cc1cc(CCN)cc(c1O)Cc1cc(CCN)cc(c1O)Cc1cc(CCN)cc(c1O)C2 | 76 | 27 | 3.2 (≈ 1.91 µg/mL) | IC50 [3]: 400 nM
O=C(O)c1cn(C2CC2)c2cc(N3CCNCC3)c(F)cc2c1=O [CIPROFLOXACIN] | – | – | 2.5 (≈ 0.828 µg/mL) | –
c1ccc(-c2ccccn2)nc1 [DIPYRIDYL] | – | – | 160 (≈ 25 µg/mL) | –
Cc1cccc(-c2cccc(COc3c4cc(CCNC(=N)N)cc3Cc3cc(CCNC(=N)N)cc(c3O)Cc3cc(CCNC(=N)N)cc(c3OCc3cccc(-c5cccc(C)n5)n3)Cc3cc(CCNC(=N)N)cc(c3O)C4)n2)n1.O=C(O)C(F)(F)F | 10 | 7 | – | MIC [4]: 4 µg/mL; MIC [5]: 4 µg/mL; MIC [7]: 4 µg/mL; MIC [8]: 4 µg/mL
Cc1cccc(-c2cccc(COc3c4cc(CCN)cc3Cc3cc(CCN)cc(c3O)Cc3cc(CCN)cc(c3OCc3cccc(-c5cccc(C)n5)n3)Cc3cc(CCN)cc(c3O)C4)n2)n1 | 0 | 7 | – | –
Cc1ccc(-c2ccc(COc3c4cc(CCN)cc3Cc3cc(CCN)cc(c3O)Cc3cc(CCN)cc(c3OCc3ccc(-c5ccc(C)cn5)nc3)Cc3cc(CCN)cc(c3O)C4)cn2)nc1 | 81 | 63 | 0.8 (≈ 0.769 µg/mL) | IC50 [3]: 200 nM
O=S(=O)(O)c1cc2c(O)c(c1)Cc1cc(S(=O)(=O)O)cc(c1O)Cc1cc(S(=O)(=O)O)cc(c1O)Cc1cc(S(=O)(=O)O)cc(c1O)C2 | 0 | 0 | – | –
CN[C@@H]1[C@H](O[C@H]2[C@H](O[C@H]3[C@H](O)[C@@H](O)[C@H](N=C(N)N)[C@@H](O)[C@@H]3N=C(N)N)O[C@@H](C)[C@]2(O)C=O)O[C@@H](CO)[C@H](O)[C@H]1O [STREPTOMYCIN] | – | – | 0.7 (≈ 0.407 µg/mL) | –
CCc1cc(C(N)=S)ccn1 [ETHIONAMIDE] | – | – | 9 (≈ 1.5 µg/mL) | –
Cc1csc(-c2nc(COc3c4cc(CP(=O)(O)O)cc3Cc3cc(CP(=O)(O)O)cc(c3O)Cc3cc(CP(=O)(O)O)cc(c3OCc3csc(-c5nc(C)cs5)n3)Cc3cc(CP(=O)(O)O)cc(c3O)C4)cs2)n1 | – | – | 50 (≈ 59.5 µg/mL) | –
